Like-named read-outs stand apart in the source and are kept apart here. One block for each compound: values may come before it.
Key:
mPanx1-GFP [1] = molecular target: T1, mPanx1-GFP (Mus musculus, UniProt Q9JIP4); assay: Whole cell patch clamp of depolarization-induced; type: cell-based
Method in brief: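 Neuro2A cells in DMEM with 10% FCS, lipofectamine-transfected with mPanx1-GFP, recorded 24–36 h after replating. Whole-cell clamp at room temperature, held at −60 mV. Pipette CsCl/EGTA with 1 mM ATP. Currents evoked by 10-s ramps from −60 to +100 mV at 20-s intervals; kinetics from +100 mV current over 8.5 min. Test compound superfused at 1 nM–1 mM, washed out after a stable plateau. Dose-response curves; timing by ANOVA with Dunnett's test.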

untagged mPanx1 = untagged mPanx1 (Mus musculus, UniProt Q9JIP4); type: cell-based
untagged mPanx1, sequence (Q9JIP4 whole entry, the tested form may be a part): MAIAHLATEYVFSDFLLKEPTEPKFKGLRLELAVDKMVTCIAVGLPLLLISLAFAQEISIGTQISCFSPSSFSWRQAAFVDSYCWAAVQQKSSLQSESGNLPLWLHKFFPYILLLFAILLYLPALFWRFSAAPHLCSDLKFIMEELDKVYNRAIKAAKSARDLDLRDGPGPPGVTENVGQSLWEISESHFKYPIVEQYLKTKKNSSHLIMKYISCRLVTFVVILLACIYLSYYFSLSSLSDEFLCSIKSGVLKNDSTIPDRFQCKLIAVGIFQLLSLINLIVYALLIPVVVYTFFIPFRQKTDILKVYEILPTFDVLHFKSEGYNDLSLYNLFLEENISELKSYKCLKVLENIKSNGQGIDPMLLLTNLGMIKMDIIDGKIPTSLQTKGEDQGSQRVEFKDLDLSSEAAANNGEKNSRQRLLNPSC
Method in brief: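 Neuro2A cells transfected with untagged mPanx1 construct. Whole-cell recording at room temperature on cells held at −60 mV, with pH 7.4 external and CsCl/EGTA/ATP pipette solutions. Channels activated by 10-s voltage ramps from −60 to +100 mV. Test compound superfused during ramps, then washed out to test reversibility.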

mPanx1-GFP [2] = molecular target: T1, mPanx1-GFP; assay: Inside-out single channel patch clamp on Rin-m cells transfected with Panx1-GFP; type: cell-based; conditions: for Effect on open time of Panx1-GFP channel: inside-out patch
Method in brief: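 Rin-m cells grown in RPMI with 5% fetal calf serum, under passage 20. Transfected overnight with 2 μg mPanx1-GFP via lipofectamine, then replated 24–36 h. Inside-out single-channel recordings at room temperature on brightly fluorescent cells. Bath pH 7.4 NaCl/Hepes; pipette CsCl/EGTA with 1 mM ATP. Test compound perfused 20 s, then washed out. Mean channel open time compared before, during and after.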

adenosine receptors = conditions: ref Weiss et al., 2003; cited from earlier work
[3] = tested on: C×46 hemichannels and Panx1 channels; conditions: oocytes; ref Bruzzone et al, 2006; cited from earlier work
human erythrocytes = conditions: ref Skas et al, 2009; cited from earlier work
murine erythrocytes = conditions: ref Skals et al, 2009; cited from earlier work
astrocytes = conditions: nanomolar concentrations, ref Suadicani et al, 2006; cited from earlier work
Panx1 = conditions: nanomolar concentrations, astrocytes; ref Iglesias et al, 2008, 2009; cited from earlier work
[4] = 100 nM, listed as mefloquine from Bioblocks
[5] = 100 nM, listed as mefloquine from Sigma

T1 sequence (Q9JIP4 whole entry, the tested form may be a part): as above

Time required for 50% blockade of Panx1 currents (mPanx1-GFP [1]): 1.5 min
Effect on Panx1-GFP currents evoked by depolarizing voltage ramps (mPanx1-GFP [1]; 10 nM): similarly reduced
Effect on Panx1-GFP currents evoked by depolarizing voltage ramps (mPanx1-GFP [1]; 100 nM): substantially reduced
Time at which current amplitudes were significantly reduced compared to control (mPanx1-GFP [1]; 100 nM, currents at +100mV): 1.5 min
Effect on Panx1-GFP currents evoked by depolarizing voltage ramps (mPanx1-GFP [1]; [4]): similarly reduced
Effect on Panx1-GFP currents evoked by depolarizing voltage ramps (mPanx1-GFP [1]; [5]): not affected
Effect on Panx1-GFP currents evoked by depolarizing voltage ramps (mPanx1-GFP [1]; 1μM): not affected
Effect on Panx1-GFP currents evoked by depolarizing voltage ramps (mPanx1-GFP [1]; 100μM): only minimally blocked
Time required for 50% blockade of Panx1 currents (mPanx1-GFP [1]; applied at 100nM): 0.5 min
Times less potent than erythro-mefloquine racemate from the two other sources (mPanx1-GFP [1]; compared with Bioblocks and NCI-NIH racemate): 10,000 times
Effect on untagged Panx1 currents (untagged mPanx1; 10 nM): similarly reduced
Effect on untagged Panx1 currents (untagged mPanx1; [4]): similarly reduced
Effect on untagged Panx1 currents (untagged mPanx1; [5]): not affected
Effect on untagged Panx1 currents (untagged mPanx1; 1μM): not affected
Effect on open time of Panx1-GFP channel (mPanx1-GFP [2]; 100nM perfused for 20 seconds): decreased
Effect on open time of Panx1-GFP channel (mPanx1-GFP [2]; 1 μM): did not appreciably affect
Mean open time of Panx1 channel after washout (mPanx1-GFP [2]; after washout of 100nM): restored
Structure (SMILES): OC(c1cc(C(F)(F)F)nc2c(C(F)(F)F)cccc12)C1CCCCN1 (racemic) [(±)-erythro-(R*/S*)-mefloquine]

Structure (SMILES): OC(c1cc(C(F)(F)F)nc2c(C(F)(F)F)cccc12)C1CCCCN1 (single isomer, unassigned; (-)) [(−)-erythro- enantiomer, (−)-erythro-(11S/2′R)-MFQ]
Binding to adenosine receptors (adenosine receptors): bind

Effect on Panx1-GFP currents evoked by depolarizing voltage ramps (mPanx1-GFP [1]; 1μM): prevented
Time required for 50% blockade of Panx1 currents (mPanx1-GFP [1]; applied at 10μM): 1.5 min
Structure (SMILES): O[C@H](c1cc(C(F)(F)F)nc2c(C(F)(F)F)cccc12)[C@H]1CCCCN1 [(−)-threo-(11R/2′R)-mefloquine]

Structure (SMILES): CC1(C)[C@@H](OC(=O)CCC(=O)O)CC[C@]2(C)[C@H]3C(=O)C=C4[C@@H]5C[C@@](C)(C(=O)O)CC[C@]5(C)CC[C@@]4(C)[C@]3(C)CC[C@@H]12 [carbenoxolone]
Difference in potency for blockade between C×46 hemichannels and Panx1 channels [3]: 5–10 fold

Structure (SMILES): O=C(O)c1ccccc1Nc1cccc(C(F)(F)F)c1 [flufenamic acid]
Difference in potency for blockade between C×46 hemichannels and Panx1 channels [3]: 5–10 fold

Structure (SMILES): OC(c1cc(C(F)(F)F)nc2c(C(F)(F)F)cccc12)C1CCCCN1 (centres unmarked) [mefloquine]
Concentration required for prevention of HIyA-induced hemolysis (human erythrocytes): above 10 μM
Concentration required for prevention of HIyA-induced hemolysis (murine erythrocytes): above 10 μM
Effect on dye uptake evoked by P2X7 receptor stimulation (astrocytes): block
Effect on depolarization- and BzATP-evoked Panx1 currents (Panx1): inhibit

Reference: article PMC2854254 (Cell communication & adhesion, 2009)
